Assay results reported in PMC5954213 (Molecular pharmaceutics, 2018).
Entries after “also recorded” stand apart in the source; their conditions may differ.

What was measured:
[1] = tested on: guinea pig airway smooth muscle contracted with 1 μM substance P; assay: Relaxation of substance P-contracted guinea pig tracheal rings
α1-3,5β3γ2 GABAARs = type: cell-based; conditions: 0.1 μM or 1 μM, current evoked by GABA
In short: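 Cells were transiently transfected with the indicated α subunit plus β3 and γ2L. Mean enhancement of the GABA-evoked current by 0.1 or 1 μM test compound was measured by patch clamp, n = 5, mean ± SEM.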

peripheral GABAAR = assay: NIMH Psychoactive Drug Screening Program; type: binding; conditions: 10 μM
ova s/c mice [2] = assay: EdU staining of lung sections; type: in vivo, mouse; conditions: 100 mg/kg; compared to vehicle-treated ova s/c mice
In short: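 Ova s/c mice were dosed orally with test compound 100 mg/kg b.i.d. for 5 days or with vehicle. They received EdU 100 mg/kg i.p. once and were euthanized 4 h later. Lungs were formalin-fixed and paraffin-embedded, and 6 μm sections were permeabilized with 0.5% Triton X-100 for 20 min. EdU was click-labelled with Alexa Fluor 488 azide for 30 min in the dark, with Hoechst 33342 counterstain. Sections were read by fluorescence microscopy.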

ova s/c mice [3] = assay: Cytokine expression in lung homogenate; type: in vivo, mouse; conditions: 100 mg/kg p.o. twice daily 5 days
In short: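 Male Balb/c mice were ova/alum-sensitized i.p. on days 0, 7 and 14, then challenged i.n. with ova for 5 days. During challenge they received test compound 100 mg/kg or vehicle (2% HPMC, 2.5% PEG) by oral gavage b.i.d. for 5 days. Snap-frozen whole lung was homogenized in T-PER with protease inhibitors and spun 10,000 rpm for 5 min. Supernatant went to a Th1/Th2/Th17 cytometric bead array on flow cytometry. n = 10/group, one-way ANOVA versus vehicle.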

[4] = Mouse plasma protein binding; type: in vitro ADME
[5] = In vitro microsomal stability, mouse; type: in vitro ADME
ova s/c mice [6] = assay: Mucin volume density in lung sections; type: in vivo, mouse
ova s/c BALB/c mice [7] = assay: Airway hyperresponsiveness; type: in vivo, mouse
ova s/c BALB/c mice [8] = assay: Quantification of airway inflammatory cells in BALF by flow cytometry; type: in vivo, mouse
mice = assay: Sensorimotor coordination study using a rotarod apparatus; type: in vivo, mouse; conditions: 100 mg/kg oral; 15 rpm, 3 minutes, three time points
In short: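 Mice were dosed orally with 100 mg/kg test compound or vehicle (2% HPMC, 2.5% PEG), n = 9. They were tested on a rotarod at 15 rpm for up to 3 min at three time points, and time balanced was recorded. The control was diazepam 5 mg/kg i.p. in 5% DMSO/35% propylene glycol/60% PBS.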

[9] = Pharmacokinetic profile in mouse blood, lungs and brain; type: in vivo
In short: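 Mice received a single oral gavage of 25 mg/kg test compound, suspended by grinding with PEG and then adding 2% HPMC (final vehicle 2% HPMC, 2.5% PEG). Blood, lung and brain were sampled over time and analysed by LC-MS/MS. Tmax, Cmax, AUC and elimination rate constant were calculated from the concentration-time profiles.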

[10] = In vitro microsomal stability, human; type: in vitro ADME
[11] = tested on: CD4+ T lymphocytes isolated from ova s/c mice; assay: Automated patch clamp with CD4+ T lymphocytes in the presence of 600 nM GABA; type: cell-based, mouse
In short: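 Splenic CD4+ T cells from ova s/c BALB/c mice were magnetically enriched after RBC lysis, then suspended at 5x10^6 cells/ml in extracellular solution (pH 7.4) with CsCl-based intracellular solution (pH 7.2). Automated whole-cell patch clamp was held at −80 mV. Test compound (final DMSO 0.1%) was applied for 3 s with 600 nM GABA, which was set as 100%. Eight independent runs, n = 12. EC50 and top came from a sigmoidal fit.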

## C[C@H]1N=C(c2ccccc2F)c2cc(Br)ccc2-n2cnc(C(=O)O)c21 [MIDD0301]
[1]; 25 μM in organ bath
  time to partial relaxation of muscle constriction: ≤ 15 min
[1]; ASM washed with buffer and contracted again with substance P
  reversibility of relaxation effect: reversible
[1]; assuming tracheal concentration is 10% of organ bath concentration
  pharmaceutically active concentration in tissue: single digit micromolar concentration
[1]; comparison with compound 2 data of ref 13
  smooth muscle relaxation compared with compound 2: more pronounced smooth muscle relaxation
[1]; substance P 1 μM, 60 minute assay, vs vehicle 0.1% DMSO
  concentration giving significant relaxation of pre-contracted smooth muscle: ≥ 25 µM
α1-3,5β3γ2 GABAARs
  activation of GABAARs among alpha subtypes tested: activating GABAARs strongly
Peripheral GABAAR
  binding: no significant binding
Ova s/c mice [2]
  EdU cell staining of lung sections (alveolar region): reduced cell staining
Ova s/c mice [3]
  IFN-γ concentration in lung homogenates: not altered significantly
  IL-2 concentration in lung homogenates: not altered significantly
  IL-6 concentration in lung homogenates: not altered significantly
  IL-10 expression in the lung: not significantly altered
  IL-17A levels in lung homogenates: significantly reduced
  lung TNF-α levels: decreased
Ova s/c mice [3]; vs vehicle-treated ova s/c mice
  IL-4 levels in lung homogenates: reduced
[4]
  plasma protein binding: 88%
[5]
  microsomal stability t1/2: 9.15 h
Ova s/c mice [6]; 20 mg/kg b.i.d. 5 days
  mucous production in the airways (mucin volume density): did not produce a significant change
Ova s/c mice [6]; 50 mg/kg b.i.d. 5 days
  mucous production in the airways (mucin volume density): did not produce a significant change
Ova s/c mice [6]; 100 mg/kg b.i.d. 5 days
  mucous production in the airways (mucin volume density): did not produce a significant change
Ova s/c BALB/c mice [7]; 20 mg/kg p.o. b.i.d. 5 days, 12.5 mg/ml methacholine
  effect on AHR (sRaw): downward trend; also recorded: did not reduce AHR significantly
Ova s/c BALB/c mice [7]; 50 mg/kg p.o. b.i.d. 5 days, 12.5 mg/ml methacholine
  effect on AHR (sRaw): sufficient to overcome induced AHR
Ova s/c BALB/c mice [7]; 100 mg/kg p.o. b.i.d. 5 days, 12.5 mg/ml nebulized methacholine
  effect on AHR (sRaw): significantly reduced AHR
Ova s/c BALB/c mice [8]; 20 mg/kg p.o. b.i.d. 5 days
  number of BALF CD4+ T cells: significantly reduced
Ova s/c BALB/c mice [8]; 50 mg/kg p.o. b.i.d. 5 days
  number of BALF CD4+ T cells: significantly reduced
Ova s/c BALB/c mice [8]; 100 mg/kg p.o. b.i.d. 5 days
  BALF F4/80+ cells (macrophages): reduced their numbers significantly
  BALF Siglec F+ cell population (eosinophils/alveolar macrophages): reduced their numbers significantly
  number of BALF CD4+ T cells: significantly reduced
  total inflammatory cells (CD45+) in BALF: significant suppression
mice
  sensorimotor inhibition on rotarod: absence of sensorimotor inhibition
[9]; 25 mg/kg single oral
  blood brain barrier penetration: Poor
[9]; blood and lung, 25 mg/kg single oral
  Tmax: ≤ 0.667 h
[9]; blood, 25 mg/kg single oral
  AUC: 2087.1 µg·min/g
  Cmax: 8.24 µg/g
  half-life: 13.9 h
  rate of elimination: 0.001 min⁻¹
[9]; brain, 25 mg/kg single oral
  AUC: 107.7 µg·min/g
[9]; lung tissue, 25 mg/kg single oral
  elimination rate compared with blood: somewhat faster
[9]; lung, 25 mg/kg single oral
  AUC: 1390.5 µg·min/g
[9]; lungs, 25 mg/kg single oral
  Cmax: 4.39 µg/g
[9]; pharmacokinetic studies, as stated in abstract
  half-life: ~14 h
[10]
  microsomal stability t1/2: 25.77 h
[11]; 600 nM GABA
  concentration at which current change saturated: 100 nM
[11]; 600 nM GABA = 100 %
  maximal potentiation: 512%
[11]; read-out: EC50 of current potentiation, 600 nM GABA
  EC50: 17 nM

## OCc1cc(C(O)CNCCCCCCOCCCCc2ccccc2)ccc1O (stereo not shown) [salmeterol, reference compound]
Ova s/c mice [6]; 1 mg/kg b.i.d. 5 days
  mucous levels in the airways: no effect
Ova s/c BALB/c mice [7]; 1 mg/kg p.o. b.i.d. 5 days
  effect on AHR (sRaw): no anti-AHR effect
Ova s/c BALB/c mice [7]; single oral dose 10 mg/kg acutely before measurement (data not shown)
  effect on AHR (sRaw): without any significant effect on AHR
Ova s/c BALB/c mice [8]; 1 mg/kg p.o. b.i.d. 5 days
  BALF eosinophil population: no significant effect
  BALF macrophage population: no significant effect
  number of BALF CD4+ T cells: reduced
  total inflammatory cells (leukocyte numbers) in BALF: did not significantly change
